Experiment [1] deals with Mu-type opioid receptor (Bos taurus) (UniProt P79350). In words: Evaluation for the ability of mu opioid to protect the [3H]DAMGO binding site from alkylation.
Experiment [2] shares this target. Nature of the experiment: Evaluation for the ability of mu opioids to protect the [3H]DAMGO binding site from alkylation. A digest of the protocol: (§1)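 Protection assay on TPCK-pretreated calf striatal membranes. Membranes were preincubated with 100 nM protecting opioid in 50 mM Tris-HCl pH 7.5 for 30 min at 37 °C. The disulfide ligand (40 or 80 nM) was then added for 2 min at 37 °C in 2 mL. After four centrifugal washes, 0.25 nM [3H]DAMGO binding was measured. Results are % of untreated control; mean ± SE, three experiments in triplicate.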

Experiment [3] shares this target. In words: Effect of DTT on Wash-Resistant Inhibition of [3H]DAMGO at 10 nM of the compound. A digest of the protocol:
(§2)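 They were then given 40 mM DTT for 10 min at 4 °C in 2 mL of 50 mM Tris-HCl pH 7.5, followed by four centrifugal washes. […] Results are % of control without ligand or DTT; mean ± SE, three experiments in triplicate.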

The next experiment concerns the target Mu-type opioid receptor (Bos taurus, UniProt P79350). Nature of the experiment: Evaluation for the inhibition of mu opioid binding to bovine striatal membranes by the affinity ligand 0.25 nM [3H]DAMGO radiolabeled opioid. Details: species or system Striatum, Membrane. A digest of the protocol: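 Competition binding on bovine striatal membranes: twelve compound concentrations with radioligand in 1 mL of 50 mM Tris-HCl pH 7.5 at 25 °C, with 5 mM MgCl2 and 0.1 mM PMSF. Incubation was 60 min for [3H]DAMGO and [3H]U69,593 and 4 h for [3H]pCl-DPDPE. […] Filtration used PEI-soaked filters for the κ and δ ligands. Mean IC50 ± SE, three experiments.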

For experiment [4], the target named is Mu-type opioid receptor (Bos taurus) (UniProt P79350). Nature of the experiment: Effect of DTT on Wash-Resistant Inhibition of [3H]DAMGO by 10 nM. In a few lines:
as §2

Experiment [5] deals with Delta-type opioid receptor (Homo sapiens) (UniProt P41143). Nature of the experiment: Evaluation for the ability of delta opioids to protect the [3H]DAMGO binding site from alkylation. The conditions noted are these: Bos taurus. In a few lines: as §1
Chain of Delta-type opioid receptor (Homo sapiens) (P41143 whole entry): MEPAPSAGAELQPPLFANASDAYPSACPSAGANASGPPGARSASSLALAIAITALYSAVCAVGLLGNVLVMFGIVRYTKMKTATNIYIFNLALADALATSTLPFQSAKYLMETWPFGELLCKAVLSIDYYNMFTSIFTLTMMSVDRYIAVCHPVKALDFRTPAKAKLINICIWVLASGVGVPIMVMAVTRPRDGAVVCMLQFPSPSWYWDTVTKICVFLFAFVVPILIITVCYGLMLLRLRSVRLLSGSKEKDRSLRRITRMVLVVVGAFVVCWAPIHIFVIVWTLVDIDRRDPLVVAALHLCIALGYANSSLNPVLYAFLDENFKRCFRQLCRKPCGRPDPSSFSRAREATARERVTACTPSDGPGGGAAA
The target of experiment [6] is Kappa-type opioid receptor (Homo sapiens) (UniProt P41145). In words: Evaluation for the ability of kappa opioids to protect the [3H]-DAMGO binding site from alkylation. The conditions noted are these: Bos taurus. A digest of the protocol:
as §1

Square brackets hold non-standard residues; d marks the D form. Peptide text beside a SMILES is read from it. * marks the point of attachment. Tyr(Nα,Nα-allyl2) = C=CCN(CC=C)[C@@H](Cc1ccc(O)cc1)C(=O)*; Aib = CC(C)(N)C(=O)O

Chain of Mu-type opioid receptor (Bos taurus) (P79350 whole entry): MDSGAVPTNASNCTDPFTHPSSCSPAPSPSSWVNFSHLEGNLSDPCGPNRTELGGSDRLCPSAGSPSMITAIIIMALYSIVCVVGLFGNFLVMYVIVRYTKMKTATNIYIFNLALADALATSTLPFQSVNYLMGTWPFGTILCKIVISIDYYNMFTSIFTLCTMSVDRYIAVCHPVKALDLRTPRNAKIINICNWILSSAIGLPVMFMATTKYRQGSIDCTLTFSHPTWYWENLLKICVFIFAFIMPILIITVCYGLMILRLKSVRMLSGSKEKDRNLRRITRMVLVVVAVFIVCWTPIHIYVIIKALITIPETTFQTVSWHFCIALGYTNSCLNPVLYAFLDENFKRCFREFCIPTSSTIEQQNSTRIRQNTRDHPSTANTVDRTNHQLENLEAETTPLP
Chain of Mu-type opioid receptor (P79350 whole entry): as above
Chain of Kappa-type opioid receptor (Homo sapiens) (P41145 whole entry): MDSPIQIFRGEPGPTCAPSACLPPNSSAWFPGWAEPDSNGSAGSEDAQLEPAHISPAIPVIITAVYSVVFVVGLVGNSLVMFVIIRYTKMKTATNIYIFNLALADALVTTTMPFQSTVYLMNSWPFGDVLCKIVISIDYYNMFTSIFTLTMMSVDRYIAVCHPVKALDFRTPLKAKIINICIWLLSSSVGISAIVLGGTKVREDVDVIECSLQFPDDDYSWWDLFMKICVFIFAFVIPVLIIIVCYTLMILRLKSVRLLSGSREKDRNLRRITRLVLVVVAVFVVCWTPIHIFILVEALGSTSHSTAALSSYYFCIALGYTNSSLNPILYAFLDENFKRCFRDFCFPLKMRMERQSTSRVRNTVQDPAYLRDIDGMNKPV

Molecule `CN1CC[C@]23c4c5ccc(O)c4O[C@H]2[C@@H](O)C=C[C@H]3[C@H]1C5` returned an Activity in experiment [1] of 67.

The molecule `CN1CC[C@]23c4c5ccc(O)c4O[C@H]2C(=O)CC[C@@]3(NC(=O)CSSCC(=O)N[C@@]23CCC(=O)[C@@H]4Oc6c(O)ccc7c6[C@@]42CCN(C)[C@@H]3C7)[C@H]1C5` had an Activity in experiment [2] of 25. For the same molecule, the inhibition (usually the share of the control response that was lost under treatment) in experiment [3] is 50%. In addition, the IC50 (as a rule, the concentration that inhibits the measured activity by half) on Mu-type opioid receptor came out at 0.4 nM.

Turning to `O=C(CSSCC(=O)N[C@@]12CCC(=O)[C@@H]3Oc4c(O)ccc5c4[C@@]31CCN(CC1CC1)[C@@H]2C5)N[C@@]12CCC(=O)[C@@H]3Oc4c(O)ccc5c4[C@@]31CCN(CC1CC1)[C@@H]2C5`, the IC50 at Mu-type opioid receptor amounted to 3.29 nM. The same molecule had an inhibition in experiment [4] of 63%. For the same molecule, the Activity in experiment [5] was determined as 25; in experiment [6], 30.

Turning to `Oc1ccc2c3c1O[C@H]1c4[nH]c5ccccc5c4C[C@@]4(O)[C@@H](C2)N(CC2CC2)CC[C@]314`, the Activity in experiment [1] was 25.

`C=CCN(CC=C)[C@@H](Cc1ccc(O)cc1)C(=O)NC(C)(C)C(=O)NC(C)(C)C(=O)N[C@@H](Cc1ccccc1)C(=O)N[C@@H](CC(C)C)C(=O)O` ({Tyr(Nα,Nα-allyl2)}-[Aib][Aib]FL-OH) yielded an Activity in experiment [1] of 24.

Values taken from ChEMBL document CHEMBL1127738, “14 alpha,14' beta-[Dithiobis[(2-oxo-2,1-ethanediyl)imino]]bis (7,8-dihydromorphinone) and 14 alpha,14' beta-[dithiobis[(2-oxo-2,1- ethanediyl)imino]]bis[7,8-dihydro-N-(cyclopropylmethyl)normorphinone]: chemistry and opioid binding properties” (J Med Chem, 1994).
